For series [1], the target named is 5'-AMP-activated protein kinase catalytic subunit alpha-2 (Rattus norvegicus) (UniProt Q09137). Briefly: Activation of AMPK in rat L6 cells assessed as increase of [3H]dGlc uptake at 10 to 200 uM. Format: cell-based. The note with it: TDE = time-dependent effect. Put shortly: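 Fully differentiated L6 myotubes preincubated 24 h in αMEM with 2% FCS and 23.0 mmol/L D-glucose, then 4 h serum-free with 0.5% BSA. Compound or DMSO vehicle given for the indicated times or concentrations. Uptake read after 5 min at room temperature in PBS pH 7.4 with 0.1 mmol/L dGlc and 1.3 μCi/mL [3H]dGlc, by scintillation of SDS lysates. Zero-time basal rate set as 100%; n=6.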

A short description of series [2]: Solubility of the compound in water. The note with it: buffer. The class given is physicochemical.
The subject of series [3] is L6. The series can be described thus: Activation of AMPKalpha in rat L6 cells assessed as phosphorylation at Thr172 at 50 uM after 4 hrs by Western blot analysis relative to control. Format: cell-based. Put shortly:
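L6 myotubes treated 4 h with increasing compound concentrations (5 to 150 μM) or DMSO. Whole-cell lysates immunoblotted for pThr172-AMPKα, AMPKα and α-tubulin; phosphorylation expressed relative to DMSO-treated control.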

The test system of series [4] is L6. Briefly: Activation of AMPKalpha in rat L6 cells assessed as phosphorylation at Thr172 at 100 uM after 1 hr by Western blot analysis. The class given is cell-based. Put shortly:
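L6 myotubes exposed for the indicated times to test compound (100 μM in the first series; 50–150 μM in the second) or 4 mM AICAR. Whole-cell lysates immunoblotted for pThr172-AMPKα, AMPKα and α-tubulin; band densities from three independent experiments vs respective controls.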

In brackets after ≈: the same amount, converted by molar mass. Activity calls are given as the source filed them. The calls are words filed in the database; no cut-off is given here.

Sequence of 5'-AMP-activated protein kinase catalytic subunit alpha-2 (Rattus norvegicus) (Q09137 whole entry): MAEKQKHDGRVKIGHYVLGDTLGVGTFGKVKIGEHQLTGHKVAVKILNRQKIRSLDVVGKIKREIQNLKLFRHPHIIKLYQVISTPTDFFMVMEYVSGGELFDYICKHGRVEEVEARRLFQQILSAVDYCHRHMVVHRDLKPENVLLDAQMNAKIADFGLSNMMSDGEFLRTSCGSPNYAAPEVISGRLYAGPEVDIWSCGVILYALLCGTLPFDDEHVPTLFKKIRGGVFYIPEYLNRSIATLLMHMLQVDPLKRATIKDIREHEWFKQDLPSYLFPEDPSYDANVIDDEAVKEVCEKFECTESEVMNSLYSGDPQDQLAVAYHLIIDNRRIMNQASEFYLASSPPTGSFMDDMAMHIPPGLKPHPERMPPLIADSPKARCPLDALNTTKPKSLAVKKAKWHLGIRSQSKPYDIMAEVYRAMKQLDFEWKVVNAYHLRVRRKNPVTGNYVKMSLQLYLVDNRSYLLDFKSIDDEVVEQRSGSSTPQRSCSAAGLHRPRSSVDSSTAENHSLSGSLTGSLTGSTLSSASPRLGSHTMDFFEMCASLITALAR

Take `CCOc1ccc2nc(SCc3nc4ccccc4s3)sc2c1`: the Activity entry in series [1] is “tde”. The solubility in series [2] is 12.1 µM (≈ 4.33 µg/mL). In addition, the fold change (FC) in the series on L6 [3] was found to be 6. The outcome with L6 [4] was Active.

These data come from ChEMBL document CHEMBL2396611, “Synthesis and mechanism of hypoglycemic activity of benzothiazole derivatives” (J Med Chem, 2013).
